These results are taken from ChEMBL document CHEMBL1132360, “N-Substituted (2,3-dihydro-1,4-benzodioxin-2-yl)methylamine derivatives as D(2) antagonists/5-HT(1A) partial agonists with potential as atypical antipsychotic agents” (J Med Chem, 1999).

The term ED50 denotes the dose at which the effect has come halfway, by size or by number of responders. Lower therefore signals an effect at a small dose. One may read the Ki as the equilibrium dissociation constant of an inhibitor or competing ligand from its target. Read a high Ki as lower affinity.

In one test the test system is Rattus norvegicus. The test is described as follows: The compound was tested in vivo for induction of catalepsy in rat after ip administration. Format: functional. The gist of the method:
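Male rats (130–190 g), groups of five, injected ip with compound solution (1 mL/kg). Catalepsy assessed at three times by placing each paw on a 45 mm rubber bung; a paw held 15 s scores 1 (group maximum 20 = 100%). ED50 from percent catalepsy at the final reading, by adapted Litchfield–Wilcoxon.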

The nature of test [1]: The compound was tested for binding affinity against MCB receptor.
Another test has as its target Histamine H1 receptor (Rattus norvegicus, UniProt P31390). The test is described as follows: The compound was tested for binding affinity against H1 receptor.
The target in the next test is D(2) dopamine receptor (Homo sapiens, UniProt P14416). The test is described as follows: The compound was tested for binding affinity against human Dopamine receptor D2L.
Sequence of D(2) dopamine receptor (P14416 whole entry): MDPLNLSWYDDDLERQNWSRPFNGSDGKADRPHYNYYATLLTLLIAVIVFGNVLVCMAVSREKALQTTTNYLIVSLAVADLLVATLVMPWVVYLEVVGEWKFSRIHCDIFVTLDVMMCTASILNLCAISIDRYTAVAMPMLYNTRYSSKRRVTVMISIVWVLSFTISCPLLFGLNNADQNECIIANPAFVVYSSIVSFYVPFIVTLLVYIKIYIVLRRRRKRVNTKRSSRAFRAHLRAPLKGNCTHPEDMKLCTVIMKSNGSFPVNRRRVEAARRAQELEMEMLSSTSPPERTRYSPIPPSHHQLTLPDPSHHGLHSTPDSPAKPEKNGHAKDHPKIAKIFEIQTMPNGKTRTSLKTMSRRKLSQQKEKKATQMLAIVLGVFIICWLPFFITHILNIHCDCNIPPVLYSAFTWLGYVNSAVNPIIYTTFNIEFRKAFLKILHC
In test [2] the target is 5-hydroxytryptamine receptor 2A (Rattus norvegicus, UniProt P14842). The test is described as follows: The compound was tested for binding affinity against 5-hydroxytryptamine 2A receptor.
Sequence of 5-hydroxytryptamine receptor 2A (P14842 whole entry): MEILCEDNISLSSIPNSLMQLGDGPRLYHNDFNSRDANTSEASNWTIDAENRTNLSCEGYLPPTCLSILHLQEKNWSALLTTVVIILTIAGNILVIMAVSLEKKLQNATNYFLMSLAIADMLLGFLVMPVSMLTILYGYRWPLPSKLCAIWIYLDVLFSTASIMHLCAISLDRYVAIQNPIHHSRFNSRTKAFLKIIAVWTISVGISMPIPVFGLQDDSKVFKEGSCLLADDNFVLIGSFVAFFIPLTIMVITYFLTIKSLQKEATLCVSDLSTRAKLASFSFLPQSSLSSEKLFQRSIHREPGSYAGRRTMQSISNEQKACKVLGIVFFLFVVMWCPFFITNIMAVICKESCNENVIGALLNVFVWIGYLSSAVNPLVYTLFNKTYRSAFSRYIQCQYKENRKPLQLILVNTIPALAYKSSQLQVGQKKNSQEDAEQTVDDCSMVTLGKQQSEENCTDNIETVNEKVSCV
The target of another test is D(3) dopamine receptor (Homo sapiens, UniProt P35462). The test is described as follows: The compound was tested for binding affinity against human Dopamine receptor D3.
Sequence of D(3) dopamine receptor (P35462 whole entry): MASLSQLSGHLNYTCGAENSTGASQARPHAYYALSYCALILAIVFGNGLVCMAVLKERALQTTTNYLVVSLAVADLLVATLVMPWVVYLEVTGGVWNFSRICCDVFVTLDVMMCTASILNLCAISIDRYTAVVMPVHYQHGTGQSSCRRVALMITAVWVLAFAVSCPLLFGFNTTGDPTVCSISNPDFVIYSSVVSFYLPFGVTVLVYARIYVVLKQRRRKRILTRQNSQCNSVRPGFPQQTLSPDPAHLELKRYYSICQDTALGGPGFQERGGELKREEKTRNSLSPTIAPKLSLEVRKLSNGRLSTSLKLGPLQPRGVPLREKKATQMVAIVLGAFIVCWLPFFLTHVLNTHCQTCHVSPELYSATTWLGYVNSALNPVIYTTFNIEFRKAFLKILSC
The target in test [3] is 5-hydroxytryptamine receptor 6 (Rattus norvegicus, UniProt P31388). The test is described as follows: The compound was tested for binding affinity against 5-hydroxytryptamine 6 receptor.
Sequence of 5-hydroxytryptamine receptor 6 (P31388 whole entry): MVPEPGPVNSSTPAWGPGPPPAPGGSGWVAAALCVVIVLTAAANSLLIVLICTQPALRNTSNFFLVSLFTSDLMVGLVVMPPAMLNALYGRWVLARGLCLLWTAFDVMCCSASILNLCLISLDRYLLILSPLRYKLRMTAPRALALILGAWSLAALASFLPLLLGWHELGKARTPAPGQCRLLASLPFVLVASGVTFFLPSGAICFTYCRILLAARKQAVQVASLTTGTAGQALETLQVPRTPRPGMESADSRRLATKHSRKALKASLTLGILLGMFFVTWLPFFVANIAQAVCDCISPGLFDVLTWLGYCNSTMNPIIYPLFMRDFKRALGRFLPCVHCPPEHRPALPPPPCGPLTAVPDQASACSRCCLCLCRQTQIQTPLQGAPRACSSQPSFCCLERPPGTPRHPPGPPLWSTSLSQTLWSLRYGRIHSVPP
A further test relates to Mus musculus. The test is described as follows: Antagonistic activity against apomorphine induced climbing in the mouse after po administration. It counts as functional. The gist of the method: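 Male CD1 mice (20–25 g), groups of 10, dosed po with compound or vehicle ([…]) at set times before apomorphine 0.88 mg/kg sc. Each mouse placed in an inverted open-ended wire cage; climbing scored 0–2 at 10 and 20 min after apomorphine.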

For test [4], the target named is T1, 5-hydroxytryptamine receptor 1A (Rattus norvegicus, UniProt P19327).
T1 sequence (P19327 whole entry): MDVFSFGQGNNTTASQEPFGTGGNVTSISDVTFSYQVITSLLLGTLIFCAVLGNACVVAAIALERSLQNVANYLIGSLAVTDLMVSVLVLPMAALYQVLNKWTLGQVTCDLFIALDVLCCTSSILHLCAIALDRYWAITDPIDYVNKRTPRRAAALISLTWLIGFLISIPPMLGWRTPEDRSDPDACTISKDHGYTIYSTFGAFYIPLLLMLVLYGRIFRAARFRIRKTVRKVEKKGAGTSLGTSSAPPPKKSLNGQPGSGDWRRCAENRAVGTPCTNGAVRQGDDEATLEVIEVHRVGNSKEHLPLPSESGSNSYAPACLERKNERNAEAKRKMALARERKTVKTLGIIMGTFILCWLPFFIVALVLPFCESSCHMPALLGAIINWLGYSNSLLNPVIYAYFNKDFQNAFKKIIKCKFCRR
The test is described as follows: Binding affinity towards 5-hydroxytryptamine 1A receptor from rat brain using [3H]-8-OH-DPAT as radioligand.

In test [5] the target is T2, Adrenergic receptor alpha-1 (Homo sapiens, UniProt P35348+P25100+P35368).
T2 sequence (P35348 whole entry): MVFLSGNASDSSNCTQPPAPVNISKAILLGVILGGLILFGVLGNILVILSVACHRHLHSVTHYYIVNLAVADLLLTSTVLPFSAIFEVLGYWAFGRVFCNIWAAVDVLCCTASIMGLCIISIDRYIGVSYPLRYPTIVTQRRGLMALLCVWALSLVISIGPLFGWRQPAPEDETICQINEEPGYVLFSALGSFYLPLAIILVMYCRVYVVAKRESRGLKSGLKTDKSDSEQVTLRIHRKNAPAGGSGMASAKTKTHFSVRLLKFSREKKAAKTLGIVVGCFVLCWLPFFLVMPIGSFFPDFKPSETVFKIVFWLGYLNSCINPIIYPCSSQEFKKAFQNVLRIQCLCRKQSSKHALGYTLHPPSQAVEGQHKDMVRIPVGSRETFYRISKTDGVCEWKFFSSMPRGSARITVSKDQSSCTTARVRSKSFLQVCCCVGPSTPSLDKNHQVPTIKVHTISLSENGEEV
T2 sequence (P25100 whole entry): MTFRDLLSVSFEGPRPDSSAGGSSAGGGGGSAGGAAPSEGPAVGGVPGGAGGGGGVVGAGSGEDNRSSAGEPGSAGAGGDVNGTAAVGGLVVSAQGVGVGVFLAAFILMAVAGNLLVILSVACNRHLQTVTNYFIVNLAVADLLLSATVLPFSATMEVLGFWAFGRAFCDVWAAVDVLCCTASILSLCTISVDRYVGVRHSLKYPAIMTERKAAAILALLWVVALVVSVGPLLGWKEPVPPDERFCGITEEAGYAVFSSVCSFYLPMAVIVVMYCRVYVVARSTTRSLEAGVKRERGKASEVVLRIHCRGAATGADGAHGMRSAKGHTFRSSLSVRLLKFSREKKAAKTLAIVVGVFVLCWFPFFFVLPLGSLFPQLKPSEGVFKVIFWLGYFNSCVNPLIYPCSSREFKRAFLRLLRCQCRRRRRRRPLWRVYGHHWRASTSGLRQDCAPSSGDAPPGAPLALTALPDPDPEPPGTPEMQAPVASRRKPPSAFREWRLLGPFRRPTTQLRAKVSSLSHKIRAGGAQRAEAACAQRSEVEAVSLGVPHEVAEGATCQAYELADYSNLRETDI
T2 sequence (P35368 whole entry): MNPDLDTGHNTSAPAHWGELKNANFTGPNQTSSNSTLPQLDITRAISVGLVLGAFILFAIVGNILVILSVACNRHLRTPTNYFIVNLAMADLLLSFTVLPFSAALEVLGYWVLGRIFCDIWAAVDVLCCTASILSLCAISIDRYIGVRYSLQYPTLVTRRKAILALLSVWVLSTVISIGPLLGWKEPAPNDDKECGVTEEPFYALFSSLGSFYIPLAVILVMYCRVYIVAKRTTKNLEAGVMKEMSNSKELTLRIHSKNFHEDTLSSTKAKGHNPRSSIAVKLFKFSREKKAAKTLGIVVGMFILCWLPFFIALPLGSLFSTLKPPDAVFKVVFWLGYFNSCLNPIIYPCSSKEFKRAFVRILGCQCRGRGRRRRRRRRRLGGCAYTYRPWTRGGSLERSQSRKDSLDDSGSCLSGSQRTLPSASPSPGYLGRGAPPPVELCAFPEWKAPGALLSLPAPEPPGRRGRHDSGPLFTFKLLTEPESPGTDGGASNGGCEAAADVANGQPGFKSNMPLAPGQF
The test is described as follows: The compound was tested for binding affinity against human Alpha-1 adrenergic receptor. Format: protein assay. The essentials: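 Postmortem human cortex membranes, stored at −80 °C, assayed in 50 mM Tris-HCl pH 7.6. Incubated with 0.1 nM [3H]prazosin for 30 min at 30 °C, test agent at 10^-6 M or 10 concentrations; 5 μM phentolamine for nonspecific binding. IC50 by curve fitting, converted to Ki (Cheng–Prusoff).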

A further test deals with D(1B) dopamine receptor (Homo sapiens, UniProt P21918). The test is described as follows: The compound was tested for binding affinity against human Dopamine receptor D5.
Sequence of D(1B) dopamine receptor (P21918 whole entry): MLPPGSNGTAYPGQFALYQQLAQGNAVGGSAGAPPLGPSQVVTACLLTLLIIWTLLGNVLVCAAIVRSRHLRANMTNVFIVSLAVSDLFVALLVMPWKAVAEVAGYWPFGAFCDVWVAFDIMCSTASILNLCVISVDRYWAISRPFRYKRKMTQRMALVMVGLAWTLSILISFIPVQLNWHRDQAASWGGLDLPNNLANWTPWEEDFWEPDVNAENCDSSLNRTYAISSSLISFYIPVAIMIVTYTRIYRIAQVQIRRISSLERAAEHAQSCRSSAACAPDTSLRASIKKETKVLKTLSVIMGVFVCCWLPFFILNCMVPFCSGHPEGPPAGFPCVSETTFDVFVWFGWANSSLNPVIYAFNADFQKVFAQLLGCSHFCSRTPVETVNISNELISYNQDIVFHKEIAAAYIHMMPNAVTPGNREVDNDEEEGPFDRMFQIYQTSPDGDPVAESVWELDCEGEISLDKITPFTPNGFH
The target of test [6] is 5-hydroxytryptamine receptor 1B (Sus scrofa, UniProt P79399). The test is described as follows: The compound was tested for binding affinity against 5-hydroxytryptamine 1B receptor. The gist of the method: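 Pig caudate membranes washed at 37 °C to remove endogenous 5-HT, in 50 mM Tris-HCl pH 7.7. Incubated 45 min at 25 °C with 4 nM [3H]sumatriptan plus CaCl2, pargyline and ascorbate, test agent at 10^-6 M; 10 μM 5-HT for nonspecific binding. Filtration, scintillation counting; percent displacement of specific binding.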
Sequence of 5-hydroxytryptamine receptor 1B (P79399 whole entry): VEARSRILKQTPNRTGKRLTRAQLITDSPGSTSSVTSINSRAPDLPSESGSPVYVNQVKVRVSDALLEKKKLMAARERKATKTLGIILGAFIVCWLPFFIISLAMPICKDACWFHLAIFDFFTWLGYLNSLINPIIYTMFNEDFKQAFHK

Sequence of Histamine H1 receptor (P31390 whole entry): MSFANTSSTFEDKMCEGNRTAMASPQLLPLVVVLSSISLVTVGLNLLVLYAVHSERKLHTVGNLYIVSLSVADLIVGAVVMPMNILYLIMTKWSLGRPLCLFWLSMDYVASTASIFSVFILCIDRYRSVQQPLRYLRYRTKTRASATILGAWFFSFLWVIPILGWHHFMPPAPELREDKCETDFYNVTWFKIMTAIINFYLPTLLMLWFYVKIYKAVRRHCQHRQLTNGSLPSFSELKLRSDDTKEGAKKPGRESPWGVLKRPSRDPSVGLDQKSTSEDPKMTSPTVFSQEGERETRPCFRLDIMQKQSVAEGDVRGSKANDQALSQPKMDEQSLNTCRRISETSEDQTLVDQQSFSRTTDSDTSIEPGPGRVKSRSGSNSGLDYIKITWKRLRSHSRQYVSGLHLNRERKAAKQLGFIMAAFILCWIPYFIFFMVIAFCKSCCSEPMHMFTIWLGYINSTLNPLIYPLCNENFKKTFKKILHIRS

In the case of `COc1ccccc1N1CCC(CNCC2COc3ccc(Cl)cc3O2)CC1` (configuration not stated), the ED50 in the test on Rattus norvegicus was determined as 188 mg/kg; in the test on Mus musculus, 5 mg/kg. In addition, the Ki was greater than 1 µM in [1]; greater than 1 µM on Histamine H1 receptor; 0.0132 µM on D(2) dopamine receptor; greater than 0.5 µM in [2]; 0.0016 µM on D(3) dopamine receptor; greater than 0.5 µM in test [3]. Also, the Ki was 0.022 µM in test [4], 0.181 µM in [5], greater than 1 µM on D(1B) dopamine receptor and greater than 1 µM in [6].
